Screen size: about 290,000 compounds; about 1,300 (0.45%) were called active. Only a selection was taken, and actives are over-represented in it overall. A number with no mark means an inactive call.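 The calls were made as follows: active = inhibition above the mean plus 3 SD of all compounds in the same screening run (cut at about 4.5% in these data); inactive = the rest.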
system: metallo-beta-lactamase IMP-1 (Pseudomonas aeruginosa); experiment: inhibition of IMP-1 nitrocefin hydrolysis – biochemical, epi-absorbance readout, Pseudomonas aeruginosa enzyme, primary screen (AID 1556); settings: purified IMP-1, nitrocefin hydrolysis, epi-absorbance fluorescence; at 5.6 µM; hits give high values;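 also: 0% = IMP-1 with DMSO and 100% = DMSO wells lacking enzyme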
How it was run: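 Assay system: purified IMP-1; Quantity: IMP-1 0.2 nM before substrate addition; Medium: HEPES buffer pH 7.1 with ZnSO4 and Brij 35; Incubation: 15 min enzyme–compound preincubation, then 25 min nitrocefin reaction, 25 °C; Signal: fluorescence quenching readout, ex 480/em 530 nm; Controls: DMSO with and without IMP-1; Repeats: singlicate testing.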

Structure (SMILES) | inhibition
COc1cc2nc(N3CCN(C(=O)[C@@H]4CCCO4)CC3)nc(N)c2cc1OC | -4.21%
CC1(C)C(c2ccccc2)=NC(c2cccnc2)=[N+]1[O-] | -4.75%
CCOC(=O)C1SC2(C(F)(F)C(F)F)CC1(O)c1c(c(OC)c3occc3c1OC)O2 (stereo not given) | -3.5%
Clc1ccc2nc3c(c(-c4ccccc4)c2c1)CNCC3 | -2.18%
O=C(O)c1ccccc1NC(=O)C1C2CCC(O2)C1C(=O)O (stereo not given) | -2.48%
C[N+]12CN3CN(CN(C3)C1)C2 | 5.56% (active)
Cc1ccc(C)c(NC2=NCCCS2)c1 | -1.87%
Cc1cccc(OP(=O)(Oc2cccc(C)c2)OC(c2ccccc2)C(F)(F)F)c1 (stereo not given) | -4.97%
CCCCn1c(=O)c(C(=O)Nc2ccccc2Cl)c(O)c2ccccc21 | -1.42%
CCN1C(=O)C(=Cc2c(C)n(CC(=O)NCC3CCCO3)c3ccccc23)C(=O)N(CC)C1=S (stereo not given) | 20% (active)

Source: PubChem BioAssay AID1556 (The Scripps Research Institute Molecular Screening Center, 2009)
